Activity calls are given as the source filed them. The calls are words filed in the database; no cut-off is given here.
Key:
MCF7 = test: Cytotoxicity against human MCF7 cells after 72 hrs by MTT assay; type: functional, cell-based; conditions: MCF7, 72 h
How it was run: (§1)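 Cells (5 × 10^3/well) were seeded and incubated 24 h before drug addition, then exposed for 72 h. MTT was added (5 mg/mL stock) and growth was taken as absorbance relative to untreated wells. IC50 is the dose giving 50% growth inhibition. Three experiments were run, each in triplicate. Media: D-MEM with 10% FCS for MCF-7, HCT116, SW48 and SW480; RPMI1640 with 10% FCS for Mes-sa and CEM.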

[1] = Cytotoxicity against human MES-SA cells after 72 hrs by MTT assay; type: functional, cell-based; how it was run: as §1
CCRF-CEM = test: Cytotoxicity against human CEM cells after 72 hrs by MTT assay; type: functional, cell-based; how it was run: as §1
HCT-116 [2] = test: Cytotoxicity against human HCT116 cells after 72 hrs by MTT assay; type: functional, cell-based; conditions: HCT-116, 72 h; how it was run: as §1
SW48 [3] = test: Cytotoxicity against human SW48 cells after 72 hrs by MTT assay; type: functional, cell-based; conditions: SW48, 72 h; how it was run: as §1
SW480 [4] = test: Cytotoxicity against human SW480 cells after 72 hrs by MTT assay; type: functional, cell-based; conditions: SW480, 72 h; how it was run: as §1
HCT-116 [5] = test: Cell cycle arrest in human HCT116 cells assessed as accumulation at G1 phase at 30 uM after 24 hrs by flow cytometry; type: functional
How it was run: (§2)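 Colorectal lines were cultured in D-MEM with 10% FCS and treated at 30 µM for 24 h. Cells (10^6/mL) were resuspended in propidium iodide solution, held at 4 °C overnight and analysed by flow cytometry for DNA content. Values are means of three experiments ± SD.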

HCT-116 [6] = test: Cell cycle arrest in human HCT116 cells assessed as accumulation at S phase at 30 uM after 24 hrs by flow cytometry; type: functional; how it was run: as §2
HCT-116 [7] = test: Cell cycle arrest in human HCT116 cells assessed as accumulation at G2/M phase at 30 uM after 24 hrs by flow cytometry; type: functional; how it was run: as §2
SW48 [8] = test: Cell cycle arrest in human SW48 cells assessed as accumulation at G1 phase at 30 uM after 24 hrs by flow cytometry; type: functional; how it was run: as §2
SW48 [9] = test: Cell cycle arrest in human SW48 cells assessed as accumulation at S phase at 30 uM after 24 hrs by flow cytometry; type: functional; how it was run: as §2
SW48 [10] = test: Cell cycle arrest in human SW48 cells assessed as accumulation at G2/M phase at 30 uM after 24 hrs by flow cytometry; type: functional; how it was run: as §2
SW480 [11] = test: Cell cycle arrest in human SW480 cells assessed as accumulation at G1 phase at 30 uM after 24 hrs by flow cytometry; type: functional; how it was run: as §2
SW480 [12] = test: Cell cycle arrest in human SW480 cells assessed as accumulation at S phase at 30 uM after 24 hrs by flow cytometry; type: functional; how it was run: as §2
SW480 [13] = test: Cell cycle arrest in human SW480 cells assessed as accumulation at G2/M phase at 30 uM after 24 hrs by flow cytometry; type: functional; how it was run: as §2
Bos taurus = species on record: Bos taurus; test: Inhibition of tubulin polymerization in bovine brain relative to baseline; conditions: concentration not given here
How it was run: (§3)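 Purified bovine brain tubulin (29 µM) was added to PEM buffer (100 mM PIPES, 1 mM MgCl2, 1 mM EGTA) with increasing inhibitor concentrations, up to 100 µM, in DMSO at equal DMSO levels. Polymerization was followed by absorbance at 340 nm for at least 1 h at 37 °C, and IC50 was taken from concentration–response plots.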

HeLa [14] = test: Antimitotic activity in human HeLa cells expressing GFP-tubulin assessed as induction of mitotic deffects at 50 uM by flow cytometry; type: functional, cell-based
[15] = Inhibition of tubulin polymerization in bovine brain; set-up: species or system Bos taurus; how it was run: as §3
HeLa [16] = test: Antimitotic activity in human HeLa cells expressing GFP-tubulin assessed as induction of mitotic deffects by flow cytometry; type: functional, cell-based
HeLa [17] = test: Antimitotic activity in human HeLa cells expressing GFP-tubulin assessed as block of G2/M phase after 24 hrs by flow cytometry; type: functional, cell-based
How it was run: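 HeLa cells were exposed to increasing inhibitor concentrations for 24 h. The percentage of G2/M cells was determined by flow cytometry, with nocodazole as the reference mitotic inhibitor.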

HeLa [18] = test: Antimitotic activity in human HeLa cells expressing GFP-tubulin assessed as aberration of mitotic spindle at 12 uM after 24 hrs by fluorescence microscopy; type: functional; conditions: in the assay text read “6 hrs” for “24 hrs”
How it was run: (§4)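 HeLa cells were grown in DMEM with 10% FBS at 37 °C in 5% CO2 and left to adhere for at least 36 h on poly-D-lysine-coated coverslips. Drugs were diluted in medium from 50 mM DMSO stocks. Cells were fixed with 1% paraformaldehyde then cold methanol and stained with anti-β-tubulin plus a FITC secondary, with propidium iodide counterstain. Aberrant spindles were scored as a percentage of total spindles counted.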

HeLa [19] = test: Antimitotic activity in human HeLa cells expressing GFP-tubulin assessed as increase in aberration of mitotic spindle after 24 hrs by fluorescence microscopy; type: functional, cell-based; conditions: in the assay text read “6 hrs” for “24 hrs”; how it was run: as §4
HeLa [20] = test: Antimitotic activity in human HeLa cells expressing GFP-tubulin assessed as collapse of spindle microtubule at 12 uM

| Structure (SMILES) | IC50 (MCF7) | IC50 [1] | IC50 (CCRF-CEM) | IC50 (HCT-116 [2]) | IC50 (SW48 [3]) | IC50 (SW480 [4]) | Activity (HCT-116 [5]) | Activity (HCT-116 [6]) | Activity (HCT-116 [7]) | Activity (SW48 [8]) | Activity (SW48 [9]) | Activity (SW48 [10]) | Activity (SW480 [11]) | Activity (SW480 [12]) | Activity (SW480 [13]) | IC50 [15] | Activity (HeLa [16]) | Activity (HeLa [17]) | Activity (HeLa [18]) | Activity (HeLa [19]) | other results |
| --- | --- | --- | --- | --- | --- | --- | --- | --- | --- | --- | --- | --- | --- | --- | --- | --- | --- | --- | --- | --- | --- |
| COc1ccc(CNc2nc(NCc3ccc(OC)cc3)n3ncc(Br)c3n2)cc1 | 35.5 µM | 43 µM | 38.5 µM | 25 µM | 7.5 µM | 26.5 µM | 44% | 0.5% | 55.5% | 50% | 0.5% | 42.5% | 62% | 9% | 28% |  |  |  |  |  | inhibition (Bos taurus): 50%; Activity (HeLa [14]): inactive |
| COc1ccc(CNc2nc(NCc3ccc(OC)cc3)n3ncc(C(C)C)c3n2)cc1 | 51.5 µM | 23 µM | 5.4 µM | 4.6 µM | 2.6 µM | 5.5 µM | 8% | 2.8% | 89.3% | 22.4% | 1.3% | 75.4% | 3% | 5.9% | 91.2% | 3.6 µM | Active | Active | 100% | Dose-dependent effect |  |
| COc1ccc(CNc2nc(NCc3ccc(OC)cc3)n3nccc3n2)cc1 | 34 µM | 45 µM | 13 µM | 6.2 µM | 5.2 µM | 8.1 µM | 19% | 29% | 51% | 16% | 21% | 62% | 43% | 15% | 42% | 3.4 µM | Active | Active | 100% | Dose-dependent effect |  |
| COc1ccc(CNc2nc(NCc3ccc(OC)cc3)c3ncn(C(C)C)c3n2)cc1 [MYOSEVERIN] | 11.5 µM | 8.5 µM | 5.7 µM | 3.3 µM | 2.7 µM | 4.8 µM | 1.8% | 9.5% | 88% | 1% | 1% | 98% | 12.5% | 3% | 84.5% | 3.6 µM | Active | Active | 100% | Dose-dependent effect | Activity (HeLa [20]): Active |

From ChEMBL document CHEMBL1138620, “Synthesis and antiproliferative evaluation of pyrazolo[1,5-a]-1,3,5-triazine myoseverin derivatives” (Bioorg Med Chem, 2009)
